Reference: the M2OR odorant receptor database

Legend:
Details in all cases: stereoisomer not certain
[1] = biological target: T1, UniProt Q8VGM2
T1 sequence (whole entry): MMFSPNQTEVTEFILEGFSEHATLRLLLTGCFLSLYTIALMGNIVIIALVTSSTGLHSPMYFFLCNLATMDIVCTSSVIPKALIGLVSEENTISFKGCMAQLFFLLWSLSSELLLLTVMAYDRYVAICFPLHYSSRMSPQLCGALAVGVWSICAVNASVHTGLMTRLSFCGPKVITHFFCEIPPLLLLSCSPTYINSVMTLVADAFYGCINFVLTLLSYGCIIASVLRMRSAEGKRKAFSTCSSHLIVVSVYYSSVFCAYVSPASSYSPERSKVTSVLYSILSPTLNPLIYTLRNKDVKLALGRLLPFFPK
Method in brief: (§1)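 Transient luciferase assays in mammalian cell lines were common, though methods varied by source. The values come from published papers and their supplementary material, with extra details from the original authors when needed. Responsive refers to a measured signal the original authors judged statistically different from baseline, and non-responsive (inactive) to the remainder.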

[2] = biological target: T2, UniProt Q8VGP6
T2 sequence (whole entry): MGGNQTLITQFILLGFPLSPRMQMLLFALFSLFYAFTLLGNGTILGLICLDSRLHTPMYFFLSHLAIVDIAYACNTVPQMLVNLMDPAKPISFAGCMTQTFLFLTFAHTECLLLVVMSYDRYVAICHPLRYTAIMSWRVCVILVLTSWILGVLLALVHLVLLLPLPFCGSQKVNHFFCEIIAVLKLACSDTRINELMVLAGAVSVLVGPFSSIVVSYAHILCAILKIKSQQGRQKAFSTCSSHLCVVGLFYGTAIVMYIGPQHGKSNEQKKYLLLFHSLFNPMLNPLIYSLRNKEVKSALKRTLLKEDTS
Method in brief: as §1

[3] = biological target: T3, UniProt Q8VGQ3
T3 sequence (whole entry): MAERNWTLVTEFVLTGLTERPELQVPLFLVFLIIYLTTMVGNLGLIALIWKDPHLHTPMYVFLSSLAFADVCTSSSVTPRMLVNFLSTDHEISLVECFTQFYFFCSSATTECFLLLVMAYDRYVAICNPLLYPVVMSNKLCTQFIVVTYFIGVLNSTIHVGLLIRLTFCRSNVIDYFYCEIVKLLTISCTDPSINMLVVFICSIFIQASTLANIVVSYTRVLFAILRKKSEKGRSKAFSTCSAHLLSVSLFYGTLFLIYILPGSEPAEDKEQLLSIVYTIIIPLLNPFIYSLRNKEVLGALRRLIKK
Method in brief: as §1

[4] = biological target: T4, UniProt Q8VGT4
T4 sequence (whole entry): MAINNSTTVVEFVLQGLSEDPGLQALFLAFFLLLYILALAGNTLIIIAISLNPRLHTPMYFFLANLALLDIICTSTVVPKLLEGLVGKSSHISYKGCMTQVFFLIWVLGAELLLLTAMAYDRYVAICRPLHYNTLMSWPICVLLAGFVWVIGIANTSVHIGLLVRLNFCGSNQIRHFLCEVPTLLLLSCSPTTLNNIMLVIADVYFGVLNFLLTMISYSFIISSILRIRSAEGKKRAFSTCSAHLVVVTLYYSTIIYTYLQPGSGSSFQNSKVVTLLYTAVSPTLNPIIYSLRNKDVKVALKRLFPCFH
Method in brief: as §1

[5] = biological target: T5, UniProt Q8VGU3
T5 sequence (whole entry): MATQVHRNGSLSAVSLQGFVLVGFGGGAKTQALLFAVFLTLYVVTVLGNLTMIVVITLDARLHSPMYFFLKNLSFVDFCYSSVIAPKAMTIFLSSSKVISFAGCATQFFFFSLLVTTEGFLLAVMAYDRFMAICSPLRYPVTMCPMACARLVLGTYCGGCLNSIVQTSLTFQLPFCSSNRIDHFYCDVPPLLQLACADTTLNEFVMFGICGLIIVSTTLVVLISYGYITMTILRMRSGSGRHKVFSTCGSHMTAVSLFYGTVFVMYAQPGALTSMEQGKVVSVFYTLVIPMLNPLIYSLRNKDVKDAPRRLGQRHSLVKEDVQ
Method in brief: as §1

[6] = biological target: T6, UniProt Q8VGV1
T6 sequence (whole entry): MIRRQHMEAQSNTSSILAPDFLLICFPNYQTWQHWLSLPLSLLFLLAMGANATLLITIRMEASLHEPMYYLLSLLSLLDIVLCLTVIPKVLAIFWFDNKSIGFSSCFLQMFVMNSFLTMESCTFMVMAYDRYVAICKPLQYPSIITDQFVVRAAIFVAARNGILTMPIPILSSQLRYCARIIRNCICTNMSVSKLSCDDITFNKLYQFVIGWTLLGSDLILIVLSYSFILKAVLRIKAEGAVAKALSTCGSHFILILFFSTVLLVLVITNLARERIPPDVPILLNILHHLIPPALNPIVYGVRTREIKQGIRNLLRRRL
Method in brief: as §1

[7] = biological target: T7, UniProt Q8VGV7
T7 sequence (whole entry): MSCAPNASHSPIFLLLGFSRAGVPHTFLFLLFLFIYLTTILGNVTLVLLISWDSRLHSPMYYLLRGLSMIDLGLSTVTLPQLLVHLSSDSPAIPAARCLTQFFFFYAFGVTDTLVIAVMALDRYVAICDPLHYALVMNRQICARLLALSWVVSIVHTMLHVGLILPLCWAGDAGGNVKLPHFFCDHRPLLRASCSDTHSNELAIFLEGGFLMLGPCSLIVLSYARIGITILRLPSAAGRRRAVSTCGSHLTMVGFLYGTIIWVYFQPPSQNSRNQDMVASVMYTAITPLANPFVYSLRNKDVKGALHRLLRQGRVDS
Method in brief: as §1

[8] = biological target: T8, UniProt Q8VGX3
T8 sequence (whole entry): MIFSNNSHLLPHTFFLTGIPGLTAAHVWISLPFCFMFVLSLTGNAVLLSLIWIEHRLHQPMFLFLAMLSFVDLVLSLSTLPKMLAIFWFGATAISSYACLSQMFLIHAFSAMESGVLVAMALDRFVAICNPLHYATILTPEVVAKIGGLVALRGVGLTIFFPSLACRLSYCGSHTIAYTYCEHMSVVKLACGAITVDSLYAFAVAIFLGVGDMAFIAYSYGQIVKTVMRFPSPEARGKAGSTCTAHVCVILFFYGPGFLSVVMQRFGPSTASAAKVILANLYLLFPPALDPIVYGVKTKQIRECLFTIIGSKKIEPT
Method in brief: as §1

[9] = biological target: T9, UniProt Q8VGX5
T9 sequence (whole entry): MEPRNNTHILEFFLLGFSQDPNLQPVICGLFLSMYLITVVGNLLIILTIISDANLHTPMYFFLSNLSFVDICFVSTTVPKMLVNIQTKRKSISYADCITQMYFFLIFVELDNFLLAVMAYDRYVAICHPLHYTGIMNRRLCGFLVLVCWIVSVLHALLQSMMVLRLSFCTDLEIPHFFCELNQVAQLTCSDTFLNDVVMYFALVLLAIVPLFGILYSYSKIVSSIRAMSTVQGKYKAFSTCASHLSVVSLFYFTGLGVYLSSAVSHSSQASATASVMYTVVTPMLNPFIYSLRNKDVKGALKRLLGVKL
Method in brief: as §1

[10] = biological target: T10, UniProt Q8VGW5
T10 sequence (whole entry): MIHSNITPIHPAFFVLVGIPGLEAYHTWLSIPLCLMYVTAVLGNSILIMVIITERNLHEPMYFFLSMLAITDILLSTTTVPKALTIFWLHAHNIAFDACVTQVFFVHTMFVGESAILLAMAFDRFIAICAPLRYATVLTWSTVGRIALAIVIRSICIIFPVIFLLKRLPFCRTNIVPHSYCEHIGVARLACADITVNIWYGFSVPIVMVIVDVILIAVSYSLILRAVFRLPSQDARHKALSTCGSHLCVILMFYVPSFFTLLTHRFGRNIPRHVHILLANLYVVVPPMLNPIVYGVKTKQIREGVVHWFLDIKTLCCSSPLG
Method in brief: as §1

Measured: odorant receptor agonist call;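 also: active if original authors judged signal statistically different from baseline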

CCCCCC=O
inactive: [1] | [2] | [3] | [4] | [5] | [6] | [7] | [8] | [9]

CCCCCC(=O)CC
inactive: [1] | [2] | [3] | [4] | [5] | [6] | [7] | [8] | [9]

CCCCCCCC(C)=O
inactive: [1] | [2] | [3] | [4] | [5] | [6] | [7] | [8] | [9]

O=C(c1ccccc1)c1ccccc1
inactive: [1] | [2] | [3] | [4] | [5] | [6] | [7] | [8] | [9]

CCCCCC1=C(C)CCC1=O
inactive: [1] | [2] | [3] | [4] | [5] | [6] | [7] | [8]
active: [9]

CCCCC(=O)O
inactive: [1] | [2] | [3] | [4] | [5] | [6] | [7] | [8] | [9]

O=C1CCOc2ccccc21
inactive: [1] | [2] | [3] | [4] | [5] | [6] | [7] | [8]
active: [9]

CCCCCCCCC(=O)O
active: [6]
inactive: [1] | [2] | [3] | [4] | [5] | [7] | [10] | [8] | [9]

C=CCOC(=O)CCCCCC
inactive: [1] | [2] | [3] | [4] | [5] | [6] | [7] | [8] | [9]

CCCCCCCCS
inactive: [1] | [2] | [3] | [4] | [5] | [6] | [7] | [8] | [9]

CCC(=O)C(=O)CC
inactive: [1] | [2] | [3] | [4] | [5] | [6] | [7] | [8] | [9]

CCCCCCCCCC(=O)[O-].[H+]
active: [6]
inactive: [1] | [2] | [3] | [4] | [5] | [7] | [10] | [8] | [9]

CCCCCCCCCS
active: [2]
inactive: [1] | [3] | [4] | [5] | [6] | [7] | [8] | [9]

CCCCCCCCCO
inactive: [1] | [3] | [4] | [5] | [6] | [7] | [10] | [8] | [9]
active: [2]

CCCCOC=O
inactive: [1] | [2] | [3] | [4] | [5] | [6] | [7] | [8] | [9]

O=C1Cc2ccccc2O1
inactive: [1] | [2] | [3] | [4] | [5] | [6] | [7] | [8]
active: [9]

c1ccccc1
inactive: [1] | [2] | [3] | [4] | [5] | [6] | [7] | [8] | [9]

CC(=O)OCC=C(C)C
inactive: [1] | [2] | [3] | [4] | [5] | [6] | [7] | [8]
active: [9]

CCCCCCCCO
active: [2]
inactive: [1] | [3] | [4] | [5] | [6] | [7] | [10] | [8] | [9]
